In ChEMBL document CHEMBL1142894, “Preparation of 5-aryl-3-alkylthio-l,2,4-triazoles and corresponding sulfones with antiinflammatory-analgesic activity” (Bioorg Med Chem, 2007):
Active and inactive are the calls of the source. The rule behind the calls is not given here.

Experiments:
Mus musculus [1] = assay: Inhibition of carrageenan-induced paw edema in Swiss albino mouse at 100 mg/kg, po after 270 mins relative to control; format: functional; conditions: 4.5 h
Outline: (§1)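 Oral dosing in 0.5% CMC; vehicle to controls. Then carrageenan (0.5 mg/25 ll, freshly suspended in 154 mM saline) injected into the right hind paw subplantar tissue; saline into the left paw. Right-left footpad thickness difference measured by dial gauge calliper every 90 min over 6 h. Inhibition % is relative to vehicle control. n = 6; mean ± SEM.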

Mus musculus [2] = assay: Inhibition of p-benzoquinone-induced writhing in Swiss albino mouse at 25 mg/kg, po relative to control; format: functional
Outline: (§2)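 Mice, n = 6 per group, dosed orally with a suspension in 0.5% sodium CMC. 60 min later, 0.1 ml/10 g of 2.5% […] p-benzoquinone in distilled water given ip. Abdominal writhes counted per animal for 15 min, starting 5 min after injection. Expressed as % change in mean writhing count versus vehicle controls.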

Mus musculus [3] = assay: Inhibition of p-benzoquinone-induced writhing in Swiss albino mouse at 200 mg/kg, po relative to control; format: functional; outline: as §2
Mus musculus [4] = assay: Inhibition of carrageenan-induced paw edema in Swiss albino mouse at 25 mg/kg, po after 180 mins relative to control; format: functional; conditions: 3 h; outline: as §1
Mus musculus [5] = assay: Antiinflammatory activity against carrageenan-induced paw edema in Swiss albino mouse assessed as swelling thickness at 200 mg/kg, po after 90 mins; format: functional; outline: as §1
Mus musculus [6] = assay: Analgesic activity against p-benzoquinone-induced abdominal constriction in Swiss albino mouse assessed as number of writhings at 100 mg/kg, po; format: functional, Abdomen
Outline: (§3)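 Test samples given orally in 0.5% CMC; vehicle to controls. 60 min later, 2.5% (v/v) p-benzoquinone in distilled water, 0.1 ml/10 g, given i.p. Mice housed singly; writhes counted for 15 min starting 5 min after injection. Activity is % change from vehicle controls. n = 6; mean ± SEM.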

Mus musculus [7] = assay: Antiinflammatory activity against carrageenan-induced paw edema in Swiss albino mouse assessed as swelling thickness at 100 mg/kg, po after 270 mins; format: functional; outline: as §1
Mus musculus [8] = assay: Acute toxicity in Swiss albino mouse assessed as lethal effect at 100 mg/kg/day, po after 72 hrs; format: organism-based; design: route oral; conditions: in vivo
Outline: (§4)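 Oral single dose suspended in 0.5% carboxymethylcellulose, given after a 24 h fast; food and water returned 1 h after dosing. Vehicle-only controls. Mice observed at 1 h, then once daily for 72 h, for toxic signs and mortality.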

Mus musculus [9] = assay: Gastric-ulcerogenic effect in Swiss albino mouse assessed as lesions at 100 mg/kg, po; format: functional, organism-based; design: dose 100 mg/kg
Outline: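 Mice killed under deep ether anesthesia 3 h after the writhing test; the oral dose in 0.5% CMC was the one used in that test. Stomachs removed, opened along the great curvature and examined under a dissecting microscope for lesions or bleeding. Reported as ratio of ulceration; n = 6.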

Mus musculus [10] = assay: Antiinflammatory activity against carrageenan-induced paw edema in Swiss albino mouse assessed as swelling thickness at 25 mg/kg, po after 180 mins; format: functional; outline: as §1
Mus musculus [11] = assay: Inhibition of carrageenan-induced paw edema in Swiss albino mouse at 200 mg/kg, po after 180 mins relative to control; format: functional; conditions: 3 h; outline: as §1
Mus musculus [12] = assay: Antiinflammatory activity against carrageenan-induced paw edema in Swiss albino mouse assessed as swelling thickness at 25 mg/kg, po after 360 mins; format: functional; outline: as §1
Mus musculus [13] = assay: Antiinflammatory activity against carrageenan-induced paw edema in Swiss albino mouse assessed as swelling thickness at 50 mg/kg, po after 270 mins; format: functional; outline: as §1
Mus musculus [14] = assay: Acute toxicity in Swiss albino mouse assessed as lethal effect at 50 mg/kg/day, po after 72 hrs; format: organism-based; design: route oral; conditions: in vivo; outline: as §4
Mus musculus [15] = assay: Antiinflammatory activity against carrageenan-induced paw edema in Swiss albino mouse assessed as swelling thickness at 200 mg/kg, po after 360 mins; format: functional; outline: as §1
Mus musculus [16] = assay: Antiinflammatory activity against carrageenan-induced paw edema in Swiss albino mouse assessed as swelling thickness at 50 mg/kg, po after 90 mins; format: functional; outline: as §1
Mus musculus [17] = assay: Acute toxicity in Swiss albino mouse assessed as lethal effect at 25 mg/kg/day, po after 72 hrs; format: organism-based; design: route oral; conditions: in vivo; outline: as §4
Mus musculus [18] = assay: Inhibition of carrageenan-induced paw edema in Swiss albino mouse at 50 mg/kg, po after 360 mins relative to control; format: functional; conditions: 6 h
Outline: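 Mice, n = 6 per group. Test agent given orally as a suspension in 0.5% sodium CMC in distilled water; controls received vehicle only. Afterwards, 0.5 mg/25 ll carrageenan in saline (154 mM NaCl) injected subplantar into the right hind paw, saline into the left. Right-minus-left footpad thickness measured by dial gauge caliper every 90 min for 6 h. Inhibition is relative to vehicle-control group means.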

Mus musculus [19] = assay: Inhibition of carrageenan-induced paw edema in Swiss albino mouse at 200 mg/kg, po after 360 mins relative to control; format: functional; conditions: 6 h; outline: as §1
Mus musculus [20] = assay: Inhibition of carrageenan-induced paw edema in Swiss albino mouse at 200 mg/kg, po after 90 mins relative to control; format: functional; conditions: 1.5 h; outline: as §1
Mus musculus [21] = assay: Inhibition of carrageenan-induced paw edema in Swiss albino mouse at 50 mg/kg, po after 180 mins relative to control; format: functional; conditions: 3 h; outline: as §1
Mus musculus [22] = assay: Inhibition of p-benzoquinone-induced writhing in Swiss albino mouse at 100 mg/kg, po relative to control; format: functional; outline: as §2
Mus musculus [23] = assay: Antiinflammatory activity against carrageenan-induced paw edema in Swiss albino mouse assessed as swelling thickness at 100 mg/kg, po after 90 mins; format: functional; outline: as §1
Mus musculus [24] = assay: Analgesic activity against p-benzoquinone-induced abdominal constriction in Swiss albino mouse assessed as number of writhings at 50 mg/kg, po; format: functional, Abdomen; outline: as §3

CCS(=O)(=O)c1nc(-c2ccc(Cl)cc2)n[nH]1
inhibition in vivo at 100 mg/kg (Mus musculus [1]): 41.3%
inhibition in vivo at 25 mg/kg (Mus musculus [2]): 26.5%
inhibition in vivo at 200 mg/kg (Mus musculus [3]): 18.5%
inhibition in vivo at 25 mg/kg (Mus musculus [4]): 16.5%
Activity (Mus musculus [5]): 45.5 10^-2mm
Activity (Mus musculus [6]): 20.4
Activity (Mus musculus [7]): 34.5 10^-2mm
Activity (Mus musculus [8]): Non-toxic
Activity (Mus musculus [9]): Active
Activity (Mus musculus [10]): 49.6 10^-2mm
inhibition in vivo at 200 mg/kg (Mus musculus [11]): 17.7%
Activity (Mus musculus [12]): 61.2 10^-2mm
Activity (Mus musculus [13]): 37.2 10^-2mm
Activity (Mus musculus [14]): Non-toxic
Activity (Mus musculus [15]): 58.4 10^-2mm
Activity (Mus musculus [16]): 35.4 10^-2mm
Activity (Mus musculus [17]): Non-toxic
inhibition in vivo at 50 mg/kg (Mus musculus [18]): 45.3%
inhibition in vivo at 200 mg/kg (Mus musculus [19]): 18.9%
inhibition in vivo at 200 mg/kg (Mus musculus [20]): 14.5%
inhibition in vivo at 50 mg/kg (Mus musculus [21]): 39.2%
inhibition in vivo at 100 mg/kg (Mus musculus [22]): 56.9%
Activity (Mus musculus [23]): 27.2 10^-2mm
Activity (Mus musculus [24]): 20.8
